Test results: ChEMBL document CHEMBL1154113, “Synthesis, cannabinoid receptor affinity, molecular modeling studies and in vivo pharmacological evaluation of new substituted 1-aryl-5-(1H-pyrrol-1-yl)-1H-pyrazole-3-carboxamides. 2. Effect of the 3-carboxamide substituent on the affinity and selectivity profile” (Bioorg Med Chem, 2009)
pKi: −log10 of the molar value. The source made the active and inactive calls. No cut-off for these calls is given here.

Legend:
Cannabinoid receptor 1 = Cannabinoid receptor 1 (Homo sapiens, UniProt P21554); assay: biochemical; assay type: cell-based, HEK293
Cannabinoid receptor 1, sequence (P21554 whole entry): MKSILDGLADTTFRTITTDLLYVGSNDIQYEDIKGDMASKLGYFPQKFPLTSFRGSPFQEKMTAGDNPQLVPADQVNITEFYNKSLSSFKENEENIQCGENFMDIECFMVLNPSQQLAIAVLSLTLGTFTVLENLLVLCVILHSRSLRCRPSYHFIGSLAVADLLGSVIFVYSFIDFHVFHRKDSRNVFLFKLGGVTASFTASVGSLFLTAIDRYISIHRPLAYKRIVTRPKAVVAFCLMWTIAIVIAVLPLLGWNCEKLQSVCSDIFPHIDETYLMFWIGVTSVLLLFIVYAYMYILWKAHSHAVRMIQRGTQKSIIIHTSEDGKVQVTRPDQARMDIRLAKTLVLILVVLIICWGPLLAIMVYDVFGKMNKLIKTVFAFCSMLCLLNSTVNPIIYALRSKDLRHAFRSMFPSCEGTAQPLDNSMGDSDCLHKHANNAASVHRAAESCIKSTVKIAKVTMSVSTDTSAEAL

Cannabinoid receptor 2 = Cannabinoid receptor 2 (Homo sapiens, UniProt P34972); assay: Displacement of [3H]CP-55940 from human recombinant CB2 receptor expressed in HEK cells; assay type: cell-based, HEK293
Cannabinoid receptor 2, sequence (P34972 whole entry): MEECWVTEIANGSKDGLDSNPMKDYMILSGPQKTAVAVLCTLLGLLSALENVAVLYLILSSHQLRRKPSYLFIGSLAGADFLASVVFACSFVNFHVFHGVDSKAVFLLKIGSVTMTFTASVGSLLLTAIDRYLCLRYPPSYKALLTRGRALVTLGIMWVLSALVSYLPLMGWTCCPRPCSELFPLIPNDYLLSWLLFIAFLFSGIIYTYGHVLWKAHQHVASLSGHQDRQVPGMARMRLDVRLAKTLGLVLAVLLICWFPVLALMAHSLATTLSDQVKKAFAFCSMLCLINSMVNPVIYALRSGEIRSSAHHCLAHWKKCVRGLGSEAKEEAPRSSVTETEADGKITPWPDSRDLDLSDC

Homo sapiens = species: Homo sapiens; assay: Selectivity index, ratio of Ki for human recombinant CB2 receptor to Ki for human recombinant CB1 receptor
Rattus norvegicus [1] = assay: Reduction in cumulative food intake in Wistar rat at 1 mg/kg, ip measured 360 mins after lights off; assay type: functional
Procedure, shortened: (§1)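 Adult male Wistar rats, about 400 g, housed singly under an inverted 12:12 h cycle, with free access to chow and water. Groups of n = 6–8 were matched on body weight and intake and given 0, 0.1, 1 or 10 mg/kg ip, suspended in saline with a few drops of Tween 80, 30 min before lights off. Food and water were weighed at 60–360 and 1440 min. Newman–Keuls test against vehicle.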

Rattus norvegicus [2] = assay: Reduction in cumulative food intake in Wistar rat at 10 mg/kg, ip measured 360 mins after lights off; assay type: functional; conditions: 6 h, route intraperitoneal
Procedure, shortened: as §1

Rattus norvegicus [3] = assay: Reduction in food intake in Wistar rat at 10 mg/kg, ip after 1440 mins; assay type: functional, organism-based; design: dose 10 mg/kg
Procedure, shortened: as §1

Rattus norvegicus [4] = assay: Reduction in cumulative water intake in Wistar rat at 0.1 to 10 mg/kg, ip measured 360 mins after lights off; assay type: functional, organism-based
Procedure, shortened: as §1

Rattus norvegicus [5] = assay: Reduction in cumulative water intake in Wistar rat at 0.1 to 10 mg/kg, ip after 1440 mins; assay type: functional, organism-based
Procedure, shortened: as §1

Rattus norvegicus [6] = assay: Reduction in cumulative food intake in Wistar rat at 10 mg/kg, ip measured 60 mins after lights off relative to control; assay type: functional; conditions: 1 h, route intraperitoneal
Procedure, shortened: as §1

Cc1c(C(=O)NC2CCCCCC2)nn(-c2ccc(F)cc2F)c1-n1c(C)ccc1C
pKi (Cannabinoid receptor 1): 7.25
pKi (Cannabinoid receptor 2): 6.96
Ratio Ki (Homo sapiens): 1.96

Cc1c(C(=O)NCCc2ccc(Cl)cc2Cl)nn(-c2ccc(F)cc2F)c1-n1cccc1
pKi (Cannabinoid receptor 1): 6.42
pKi (Cannabinoid receptor 2): 6.18
Ratio Ki (Homo sapiens): 1.75

Cc1c(C(=O)NC2CCCC2)nn(-c2ccc(F)cc2F)c1-n1c(C)ccc1C
pKi (Cannabinoid receptor 1): 6.08
pKi (Cannabinoid receptor 2): 6.05
Ratio Ki (Homo sapiens): 1.07

Cc1c(C(=O)NCCc2ccc(Cl)c(Cl)c2)nn(-c2ccc(Cl)cc2Cl)c1-n1c(C)ccc1C
pKi (Cannabinoid receptor 1): 6.93
pKi (Cannabinoid receptor 2): < 5.40
Ratio Ki (Homo sapiens): > 33.4

Cc1c(C(=O)NCCc2ccc(Cl)cc2Cl)nn(-c2ccc(Cl)cc2Cl)c1-n1cccc1
pKi (Cannabinoid receptor 1): 6.66
pKi (Cannabinoid receptor 2): < 5.40
Ratio Ki (Homo sapiens): > 18.1

Cc1c(C(=O)NC2CCCC2)nn(-c2ccc(F)cc2F)c1-n1cccc1
pKi (Cannabinoid receptor 1): 5.62
pKi (Cannabinoid receptor 2): 5.96
Ratio Ki (Homo sapiens): 0.46

Cc1c(C(=O)NCCc2ccc(Cl)cc2Cl)nn(-c2ccc(Cl)cc2Cl)c1-n1c(C)ccc1C
pKi (Cannabinoid receptor 1): 6.81
pKi (Cannabinoid receptor 2): < 5.40
Ratio Ki (Homo sapiens): > 25.2

COc1cc(CNC(=O)c2nn(-c3ccc(Cl)cc3Cl)c(-n3cccc3)c2C)c(Br)c(OC)c1OC
pKi (Cannabinoid receptor 1): 6.64
pKi (Cannabinoid receptor 2): 6.22
Ratio Ki (Homo sapiens): 2.68

Cc1c(C(=O)N[C@H](C)C2CCCCC2)nn(-c2ccc(Cl)c(Cl)c2)c1-n1cccc1
pKi (Cannabinoid receptor 1): 7.85
pKi (Cannabinoid receptor 2): 8.80
Ratio Ki (Homo sapiens): 0.11

Cc1c(C(=O)NC23CC4CC(CC(C4)C2)C3)nn(-c2ccc(Cl)c(Cl)c2)c1-n1c(C)ccc1C
pKi (Cannabinoid receptor 1): 8.25
pKi (Cannabinoid receptor 2): 7.92
Ratio Ki (Homo sapiens): 2.14

Cc1c(C(=O)NC2CCCC2)nn(-c2ccc(Cl)c(Cl)c2)c1-n1cccc1
pKi (Cannabinoid receptor 1): 7.30
pKi (Cannabinoid receptor 2): 7.92
Ratio Ki (Homo sapiens): 0.24

Cc1c(C(=O)NCCc2ccc(Cl)cc2)nn(-c2ccc(Cl)c(Cl)c2)c1-n1c(C)ccc1C
pKi (Cannabinoid receptor 1): 6.41
pKi (Cannabinoid receptor 2): < 5.40
Ratio Ki (Homo sapiens): > 10.1

Cc1c(C(=O)NCc2ccc(Cl)cc2)nn(-c2ccc(Cl)cc2Cl)c1-n1c(C)ccc1C
pKi (Cannabinoid receptor 1): 7.05
pKi (Cannabinoid receptor 2): < 5.40
Ratio Ki (Homo sapiens): > 43.8

Cc1c(C(=O)NC2CCCCCC2)nn(-c2ccc(Cl)cc2Cl)c1-n1cccc1
pKi (Cannabinoid receptor 1): 7.70
pKi (Cannabinoid receptor 2): 7.70
Ratio Ki (Homo sapiens): 1

COc1ccc(CCNC(=O)c2nn(-c3ccc(F)cc3F)c(-n3cccc3)c2C)cc1Cl
pKi (Cannabinoid receptor 1): 6.02
pKi (Cannabinoid receptor 2): 5.71
Ratio Ki (Homo sapiens): 2.05

Cc1c(C(=O)NCCc2ccc(Cl)cc2)nn(-c2ccc(F)cc2F)c1-n1c(C)ccc1C
pKi (Cannabinoid receptor 1): 7.30
pKi (Cannabinoid receptor 2): < 5.40
Ratio Ki (Homo sapiens): > 78.8
Activity (Rattus norvegicus [1]): Active
inhibition in vivo at 10 mg/kg (Rattus norvegicus [2]): 25%
Activity (Rattus norvegicus [3]): Active
Activity (Rattus norvegicus [4]): inactive
Activity (Rattus norvegicus [5]): inactive
inhibition in vivo at 10 mg/kg (Rattus norvegicus [6]): 40%

COc1cc(CNC(=O)c2nn(-c3ccc(F)cc3F)c(-n3cccc3)c2C)c(Br)c(OC)c1OC
pKi (Cannabinoid receptor 1): 6.46
pKi (Cannabinoid receptor 2): 6.13
Ratio Ki (Homo sapiens): 2.14

Cc1c(C(=O)NCCc2ccc(Cl)cc2)nn(-c2ccc(F)cc2F)c1-n1cccc1
pKi (Cannabinoid receptor 1): 7.10
pKi (Cannabinoid receptor 2): < 5.40
Ratio Ki (Homo sapiens): > 49.2

Cc1c(C(=O)Nc2ccc(Cl)cc2)nn(-c2ccc(Cl)c(Cl)c2)c1-n1cccc1
pKi (Cannabinoid receptor 1): 5.89
pKi (Cannabinoid receptor 2): 6.10
Ratio Ki (Homo sapiens): 0.61

Cc1c(C(=O)Nc2ccc(Cl)cc2)nn(-c2ccc(Cl)c(Cl)c2)c1-n1c(C)ccc1C
pKi (Cannabinoid receptor 1): < 5.55
pKi (Cannabinoid receptor 2): < 5.40

Cc1c(C(=O)NC23CC4CC(CC(C4)C2)C3)nn(-c2ccc(Cl)c(Cl)c2)c1-n1cccc1
pKi (Cannabinoid receptor 1): 7.51
pKi (Cannabinoid receptor 2): 7.70
Ratio Ki (Homo sapiens): 0.65

Cc1c(C(=O)NC2CCCC2)nn(-c2ccc(Cl)c(Cl)c2)c1-n1c(C)ccc1C
pKi (Cannabinoid receptor 1): 7.44
pKi (Cannabinoid receptor 2): 7.92
Ratio Ki (Homo sapiens): 0.33

Cc1c(C(=O)NCc2ccc(Cl)cc2)nn(-c2ccc(Cl)c(Cl)c2)c1-n1c(C)ccc1C
pKi (Cannabinoid receptor 1): 7.00
pKi (Cannabinoid receptor 2): 6.10
Ratio Ki (Homo sapiens): 7.9

Cc1c(C(=O)NC2CCCCC2)nn(-c2ccc(Cl)c(Cl)c2)c1-n1cccc1
Ratio Ki (Homo sapiens): 0.3

Cc1c(C(=O)NC2CCCC2)nn(-c2ccc(Cl)cc2Cl)c1-n1c(C)ccc1C
pKi (Cannabinoid receptor 1): 6.82
pKi (Cannabinoid receptor 2): 6.51
Ratio Ki (Homo sapiens): 2.07

Cc1c(C(=O)NCc2ccc(Cl)cc2)nn(-c2ccc(Cl)cc2Cl)c1-n1cccc1
pKi (Cannabinoid receptor 1): 6.85
pKi (Cannabinoid receptor 2): 6.03
Ratio Ki (Homo sapiens): 6.71

Cc1c(C(=O)Nc2ccc(Cl)cc2)nn(-c2ccc(F)cc2F)c1-n1c(C)ccc1C
pKi (Cannabinoid receptor 1): 6.25
pKi (Cannabinoid receptor 2): < 5.40
Ratio Ki (Homo sapiens): > 7.04
